Assay results taken from paper PMC7564327 (Acta Pharmaceutica Sinica. B, 2020).
Where a name gives a salt, the structure may show the parent alone. Each block holds one molecule with its values, some of them ahead of it.

Tests used:
hOATP1B3 = molecular target: T1, hOATP1B3 (Homo sapiens, UniProt Q9NPD5); test: Cellular uptake and kinetics in HEK293-hOATP1B3 vs Mock cells; format: in vitro ADME
T1 sequence (Q9NPD5 1-702): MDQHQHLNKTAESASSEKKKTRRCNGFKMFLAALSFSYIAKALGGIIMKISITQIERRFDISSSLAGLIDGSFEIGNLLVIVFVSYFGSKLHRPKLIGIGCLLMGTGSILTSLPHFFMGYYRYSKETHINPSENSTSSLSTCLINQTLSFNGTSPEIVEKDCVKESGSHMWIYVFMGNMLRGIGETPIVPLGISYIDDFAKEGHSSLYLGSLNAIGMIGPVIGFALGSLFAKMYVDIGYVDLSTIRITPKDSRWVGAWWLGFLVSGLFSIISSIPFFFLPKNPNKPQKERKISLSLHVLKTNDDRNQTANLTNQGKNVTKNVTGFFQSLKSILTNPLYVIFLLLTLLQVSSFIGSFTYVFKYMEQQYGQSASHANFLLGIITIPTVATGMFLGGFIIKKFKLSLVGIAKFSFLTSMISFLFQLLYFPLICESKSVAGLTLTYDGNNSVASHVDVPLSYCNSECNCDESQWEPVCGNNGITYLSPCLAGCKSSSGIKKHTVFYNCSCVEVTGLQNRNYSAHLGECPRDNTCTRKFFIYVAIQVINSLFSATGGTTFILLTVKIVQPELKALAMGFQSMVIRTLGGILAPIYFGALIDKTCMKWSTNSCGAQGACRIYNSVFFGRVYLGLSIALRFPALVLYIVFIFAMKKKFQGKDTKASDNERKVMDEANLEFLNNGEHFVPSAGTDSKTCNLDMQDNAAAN
In short: (§1)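 Transfected cells and matching Mock cells were seeded at 2 × 10⁵ cells/mL and grown 2 days. After a DPBS (pH 7.4) wash and 10 min preincubation at 37 °C, cells took up 100 μmol/L test compound for 2–5 min at 37 °C. Uptake was stopped with three ice-cold DPBS washes, followed by methanol extraction and HPLC–MS. Values were normalised to BCA protein and compared with Mock.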

hOATP1B1 = molecular target: T2, hOATP1B1 (Homo sapiens, UniProt Q9Y6L6); test: Cellular uptake and kinetics in HEK293-hOATP1B1 vs Mock cells; format: in vitro ADME
T2 sequence (Q9Y6L6 1-691): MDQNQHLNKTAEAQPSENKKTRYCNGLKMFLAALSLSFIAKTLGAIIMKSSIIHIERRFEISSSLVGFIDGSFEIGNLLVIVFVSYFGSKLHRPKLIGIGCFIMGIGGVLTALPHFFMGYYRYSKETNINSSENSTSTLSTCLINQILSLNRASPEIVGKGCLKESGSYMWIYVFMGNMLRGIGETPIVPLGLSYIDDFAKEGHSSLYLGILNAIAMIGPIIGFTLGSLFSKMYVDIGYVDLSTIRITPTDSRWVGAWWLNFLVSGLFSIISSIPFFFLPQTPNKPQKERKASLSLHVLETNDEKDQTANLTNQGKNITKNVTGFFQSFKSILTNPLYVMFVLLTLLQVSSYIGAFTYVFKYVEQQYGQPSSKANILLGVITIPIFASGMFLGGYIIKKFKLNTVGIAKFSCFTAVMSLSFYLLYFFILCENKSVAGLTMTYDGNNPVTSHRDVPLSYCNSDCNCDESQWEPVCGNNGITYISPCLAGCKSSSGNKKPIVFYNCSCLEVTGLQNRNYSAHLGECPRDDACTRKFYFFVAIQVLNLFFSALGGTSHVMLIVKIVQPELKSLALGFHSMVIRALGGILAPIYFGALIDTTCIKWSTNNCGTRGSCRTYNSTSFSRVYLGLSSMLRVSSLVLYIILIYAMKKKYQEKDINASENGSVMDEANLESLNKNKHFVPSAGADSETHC

hOAT3 = molecular target: T3, hOAT3 (Homo sapiens, UniProt Q8TCC7); test: Cellular uptake and kinetics in S2-hOAT3 vs Mock cells; format: in vitro ADME
T3 sequence (Q8TCC7 1-542): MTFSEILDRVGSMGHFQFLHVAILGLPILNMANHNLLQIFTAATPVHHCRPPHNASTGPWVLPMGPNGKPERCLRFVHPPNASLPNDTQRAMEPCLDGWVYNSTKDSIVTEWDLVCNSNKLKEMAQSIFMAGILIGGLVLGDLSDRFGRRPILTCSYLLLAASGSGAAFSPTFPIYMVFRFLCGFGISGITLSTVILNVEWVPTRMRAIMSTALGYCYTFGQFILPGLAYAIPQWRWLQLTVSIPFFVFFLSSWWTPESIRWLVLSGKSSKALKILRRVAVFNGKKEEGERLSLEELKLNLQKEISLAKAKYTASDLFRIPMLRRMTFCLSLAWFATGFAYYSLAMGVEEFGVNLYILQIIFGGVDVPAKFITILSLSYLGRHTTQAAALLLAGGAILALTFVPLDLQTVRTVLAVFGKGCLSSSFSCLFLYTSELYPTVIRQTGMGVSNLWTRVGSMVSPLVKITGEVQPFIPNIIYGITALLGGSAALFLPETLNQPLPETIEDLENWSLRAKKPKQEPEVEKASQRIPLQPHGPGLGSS

hOATP2B1 = molecular target: T4, hOATP2B1 (Homo sapiens, UniProt O94956); test: Cellular uptake in HEK293-hOATP2B1 vs Mock cells; format: in vitro ADME
T4 sequence (O94956 1-709): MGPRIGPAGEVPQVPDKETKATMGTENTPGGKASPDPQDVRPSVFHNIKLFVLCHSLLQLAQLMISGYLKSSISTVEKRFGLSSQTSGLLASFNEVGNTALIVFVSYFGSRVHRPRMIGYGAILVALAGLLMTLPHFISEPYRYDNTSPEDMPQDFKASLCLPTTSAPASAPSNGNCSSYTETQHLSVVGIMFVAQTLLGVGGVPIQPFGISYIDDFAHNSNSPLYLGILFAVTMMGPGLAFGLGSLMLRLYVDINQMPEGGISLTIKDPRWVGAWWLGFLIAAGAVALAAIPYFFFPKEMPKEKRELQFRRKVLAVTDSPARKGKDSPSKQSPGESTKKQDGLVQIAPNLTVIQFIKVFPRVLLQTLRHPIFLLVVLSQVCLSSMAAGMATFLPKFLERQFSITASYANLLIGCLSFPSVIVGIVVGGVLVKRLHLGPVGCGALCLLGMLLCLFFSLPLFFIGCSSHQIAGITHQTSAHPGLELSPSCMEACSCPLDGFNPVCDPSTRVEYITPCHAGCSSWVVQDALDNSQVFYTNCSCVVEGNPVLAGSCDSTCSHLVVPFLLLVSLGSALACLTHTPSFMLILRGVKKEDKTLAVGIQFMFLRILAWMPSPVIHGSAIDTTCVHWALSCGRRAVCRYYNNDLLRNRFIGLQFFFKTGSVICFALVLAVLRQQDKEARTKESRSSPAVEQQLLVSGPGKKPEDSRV

mice liver slices = test: In vitro uptake of TDE in mice liver slices; format: in vitro ADME, Kunming mice; conditions: TDE 10 μmol/L
In short: (§2)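 Kunming mice (20–25 g, fasted 12 h) were anaesthetised with urethane, and kidney or liver was decapsulated into ice-cold oxygenated buffer at pH 7.5. Slices of about 30 mg were preincubated 5 min under carbogen at 4 or 37 °C. They were then incubated with 10 μmol/L test compound for 5, 10 or 30 min, with or without reference OAT1/OAT3 or OATP inhibitors or co-ingredients. Slices were then washed, blotted, weighed and homogenised, then extracted with methanol and an internal standard for HPLC–MS.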

hOAT1 = molecular target: T5, hOAT1 (Homo sapiens, UniProt Q4U2R8); test: Cellular uptake in MDCK-hOAT1 vs Mock cells; format: in vitro ADME; conditions: 100 μmol/L, substrate if >2-fold of wild type
T5 sequence (Q4U2R8 1-563): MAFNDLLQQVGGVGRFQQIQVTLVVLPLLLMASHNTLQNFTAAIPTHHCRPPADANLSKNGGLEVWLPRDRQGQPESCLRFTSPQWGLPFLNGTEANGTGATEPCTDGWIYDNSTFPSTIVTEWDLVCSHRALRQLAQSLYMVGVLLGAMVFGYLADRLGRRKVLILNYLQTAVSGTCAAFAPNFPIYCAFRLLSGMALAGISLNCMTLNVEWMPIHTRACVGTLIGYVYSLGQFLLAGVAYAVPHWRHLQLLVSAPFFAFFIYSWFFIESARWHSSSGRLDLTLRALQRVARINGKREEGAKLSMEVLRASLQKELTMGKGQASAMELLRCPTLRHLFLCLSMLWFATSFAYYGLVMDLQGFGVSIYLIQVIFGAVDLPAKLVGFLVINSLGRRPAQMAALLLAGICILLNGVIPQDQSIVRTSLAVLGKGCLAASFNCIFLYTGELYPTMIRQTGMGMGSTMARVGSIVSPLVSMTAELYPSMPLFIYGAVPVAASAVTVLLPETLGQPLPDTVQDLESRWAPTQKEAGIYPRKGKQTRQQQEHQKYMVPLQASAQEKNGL
In short: as §1

mice kidney slices = test: In vitro uptake of TDE in mice kidney slices; format: in vitro ADME, Kunming mice; conditions: TDE 10 μmol/L
In short: as §2

[1] = substrate: COc1cc2c(cc1OC)[C@@H]1Cc3ccc(OC)c(OC)c3CN1CC2; test: Cellular uptake and kinetics in S2-hOAT3 vs Mock cells; format: in vitro ADME, human; conditions: other: hOAT3, TDE 0.03-10 μmol/L, 2 min, 37 °C, Eadie-Hofstee, pH 7.4
[2] = 100 μmol/L, substrate if >2-fold of wild type

accumulation of model substrate, fold higher than in Mock cells (hOATP1B3; 50 nmol/L 3H-ES, 2 min, HEK293-hOATP1B3 vs Mock): 4.7 fold
Uptake rate, Control (hOATP1B3; HEK293-hOATP1B3, 50 nmol/L 3H-ES, 2 min): 0.52 ± 0.017∗∗ pmol/mg protein/min
Uptake rate, Control + inhibitor (hOATP1B3; HEK293-hOATP1B3, 50 nmol/L 3H-ES, 2 min, inhibitor not named): 0.24 ± 0.13 pmol/mg protein/min
accumulation of model substrate, fold higher than in Mock cells (hOATP1B1; 50 nmol/L 3H-ES, 2 min, HEK293-hOATP1B1 vs Mock): 10.3 fold
Uptake rate, Control (hOATP1B1; HEK293-hOATP1B1, 50 nmol/L 3H-ES, 2 min): 1.13 ± 0.11∗∗ pmol/mg protein/min
Uptake rate, Control + inhibitor (hOATP1B1; HEK293-hOATP1B1, 50 nmol/L 3H-ES, 2 min, inhibitor not named): 0.35 ± 0.14 pmol/mg protein/min
accumulation of model substrate, fold higher than in Mock cells (hOAT3; 50 nmol/L 3H-ES, 2 min, S2-hOAT3 vs Mock): 5.6 fold
Uptake rate, Control (hOAT3; S2-hOAT3, 50 nmol/L 3H-ES, 2 min): 0.62 ± 0.015∗∗ pmol/mg protein/min
Uptake rate, Control + inhibitor (hOAT3; S2-hOAT3, 50 nmol/L 3H-ES, 2 min, inhibitor not named): 0.29 ± 0.17 pmol/mg protein/min
accumulation of model substrate, fold higher than in Mock cells (hOATP2B1; 50 nmol/L 3H-ES, 2 min, HEK293-hOATP2B1 vs Mock): 4.2 fold
Uptake rate, Control (hOATP2B1; HEK293-hOATP2B1, 50 nmol/L 3H-ES, 2 min): 0.46 ± 0.011∗∗ pmol/mg protein/min
Uptake rate, Control + inhibitor (hOATP2B1; HEK293-hOATP2B1, 50 nmol/L 3H-ES, 2 min, inhibitor not named): 0.19 ± 0.034 pmol/mg protein/min
Molecule: CC12CCC3c4ccc(OS(=O)(=O)O)cc4CCC3C1CCC2=O (stereo not drawn) [3H-ES, 3H-estrone sulfate, reference compound]

Molecule: CO[C@H]1/C=C/O[C@@]2(C)Oc3c(C)c(O)c4c(O)c(c(/C=N/N5CCN(C)CC5)c(O)c4c3C2=O)NC(=O)/C(C)=C\C=C\[C@H](C)[C@H](O)[C@@H](C)[C@@H](O)[C@@H](C)[C@H](OC(C)=O)[C@@H]1C [Rifampicin, rifampicin, reference compound]
effect on the uptake of TDE in liver slices (mice liver slices; mice liver slices): could inhibit

accumulation in HEK293-hOATP1B3 vs HEK293 wild type (hOATP1B3; [2]): 3.31 fold
Vmax (hOATP1B3; hOATP1B3, TDE 0.03-10 μmol/L, 2 min, 37 °C, Eadie-Hofstee): 512.09 pmol/mg protein/min
Km at 2 min (hOATP1B3; human, pH 7.4): 6.72 µM
accumulation in hOATP1B1-overexpressed cell lines compared to wild type (hOATP1B1; 100 μmol/L): could largely accumulate
accumulation of TDE at 37 °C, fold greater than at 4 °C (mice liver slices; liver slices, 30 min): approximately 2.3 fold
accumulation in MDCK-hOAT1, fold higher than in MDCK-Mock (hOAT1): about 1.25 fold
accumulation in S2-hOAT3, fold higher than wild type (S2-Mock) (hOAT3; [2]): about 2.25 fold
accumulation in HEK293-hOATP2B1 vs HEK293 wild type (hOATP2B1; [2]): less than 2 fold
Molecule: COc1cc2c(cc1OC)[C@@H]1Cc3ccc(OC)c(OC)c3CN1CC2 [TDE, tetrahydropalmatine]

Molecule: CCCN(CCC)S(=O)(=O)c1ccc(C(=O)O)cc1 [probenecid, reference compound]
effect on the uptake of TDE in kidney slices (mice kidney slices): could inhibit

B1: hOAT3 (Homo sapiens) (protein)
chain: MTFSEILDRVGSMGHFQFLHVAILGLPILNMANHNLLQIFTAATPVHHCRPPHNASTGPWVLPMGPNGKPERCLRFVHPPNASLPNDTQRAMEPCLDGWVYNSTKDSIVTEWDLVCNSNKLKEMAQSIFMAGILIGGLVLGDLSDRFGRRPILTCSYLLLAASGSGAAFSPTFPIYMVFRFLCGFGISGITLSTVILNVEWVPTRMRAIMSTALGYCYTFGQFILPGLAYAIPQWRWLQLTVSIPFFVFFLSSWWTPESIRWLVLSGKSSKALKILRRVAVFNGKKEEGERLSLEELKLNLQKEISLAKAKYTASDLFRIPMLRRMTFCLSLAWFATGFAYYSLAMGVEEFGVNLYILQIIFGGVDVPAKFITILSLSYLGRHTTQAAALLLAGGAILALTFVPLDLQTVRTVLAVFGKGCLSSSFSCLFLYTSELYPTVIRQTGMGVSNLWTRVGSMVSPLVKITGEVQPFIPNIIYGITALLGGSAALFLPETLNQPLPETIEDLENWSLRAKKPKQEPEVEKASQRIPLQPHGPGLGSS
Km [1]: 1.44 µM
Vmax [1]: 188.45 pmol/mg protein/min
